Test results taken from ChEMBL document CHEMBL1126195, “A new, general synthetic route to multidentate N,S ligands for use in technetium-99m radiopharmaceuticals. Preparation of diamido disulfur, diamino dithiol, and tripodal N3S3 prototypes. Comparative biodistributions of [99mTcvO-DADS]- analogues which contain 5,5,5- and 5,7,5-membered chelate ring …” (J Med Chem, 1992).

What was measured:
Rattus norvegicus [1] = organism: Rattus norvegicus; assay: Biodistribution was reported in rat kidney after 1 min.; format: ADME, organism-based; details: in vivo
In short: (§1)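 Female Sprague-Dawley rats (~200 g average, n = 3 per time point) were anesthetized with Metofane. They received 0.2 mL of 99mTc complex (50 µCi) by jugular vein injection. Rats were killed by cervical dislocation at early times or CO2 at later times. Blood (1 mL), brain, heart, a liver sample and one kidney were weighed and gamma-counted (100-150 keV) against standards. Values are average % injected dose/organ.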

Rattus norvegicus [2] = organism: Rattus norvegicus; assay: Biodistribution was reported in rat kidney after 30 min.; format: ADME, organism-based; details: in vivo, 0.5 h; in short: as §1
Rattus norvegicus [3] = organism: Rattus norvegicus; assay: Biodistribution was reported in rat kidney after 5 min.; format: ADME, organism-based; details: in vivo; in short: as §1
Rattus norvegicus [4] = organism: Rattus norvegicus; assay: Biodistribution was reported in rat kidney after 60 min.; format: ADME, organism-based; details: in vivo, 1 h; in short: as §1
Rattus norvegicus [5] = organism: Rattus norvegicus; assay: Biodistribution was reported in rat liver after 15 min.; format: ADME, organism-based; details: in vivo, 0.25 h; in short: as §1
Rattus norvegicus [6] = organism: Rattus norvegicus; assay: Biodistribution was reported in rat liver after 1 min.; format: ADME, organism-based; details: in vivo; in short: as §1
Rattus norvegicus [7] = organism: Rattus norvegicus; assay: Biodistribution was reported in rat liver after 60 min.; format: ADME, organism-based; details: in vivo, 1 h; in short: as §1
Rattus norvegicus [8] = organism: Rattus norvegicus; assay: Biodistribution was reported in rat brain after 1 min.; format: ADME, organism-based; details: in vivo; in short: as §1
Rattus norvegicus [9] = organism: Rattus norvegicus; assay: Biodistribution was reported in rat brain after 30 min.; format: ADME, organism-based; details: in vivo, 0.5 h; in short: as §1
Rattus norvegicus [10] = organism: Rattus norvegicus; assay: Biodistribution was reported in rat brain after 5 min.; format: ADME, organism-based; details: in vivo; in short: as §1
Rattus norvegicus [11] = organism: Rattus norvegicus; assay: Biodistribution was reported in rat brain after 60 min.; format: ADME, organism-based; details: in vivo, 1 h; in short: as §1
Rattus norvegicus [12] = organism: Rattus norvegicus; assay: Biodistribution was reported in rat heart after 15 min.; format: ADME, organism-based; details: in vivo, 0.25 h; in short: as §1
Rattus norvegicus [13] = organism: Rattus norvegicus; assay: Biodistribution was reported in rat heart after 1 min.; format: ADME, organism-based; details: in vivo; in short: as §1
Rattus norvegicus [14] = organism: Rattus norvegicus; assay: Biodistribution was reported in rat heart after 30 min.; format: ADME, organism-based; details: in vivo, 0.5 h; in short: as §1
Rattus norvegicus [15] = organism: Rattus norvegicus; assay: Biodistribution was reported in rat heart after 5 min.; format: ADME, organism-based; details: in vivo; in short: as §1
Rattus norvegicus [16] = organism: Rattus norvegicus; assay: Biodistribution was reported in rat heart after 60 min.; format: ADME, organism-based; details: in vivo, 1 h; in short: as §1
Rattus norvegicus [17] = organism: Rattus norvegicus; assay: Biodistribution was reported in rat kidney after 15 min.; format: ADME, organism-based; details: in vivo, 0.25 h; in short: as §1
Rattus norvegicus [18] = organism: Rattus norvegicus; assay: Biodistribution was reported in rat blood after 15 min.; format: ADME, organism-based; details: in vivo, 0.25 h; in short: as §1
Rattus norvegicus [19] = organism: Rattus norvegicus; assay: Biodistribution was reported in rat blood after 1 min.; format: ADME, organism-based; details: in vivo; in short: as §1
Rattus norvegicus [20] = organism: Rattus norvegicus; assay: Biodistribution was reported in rat blood after 5 min.; format: ADME, organism-based; details: in vivo; in short: as §1
Rattus norvegicus [21] = organism: Rattus norvegicus; assay: Biodistribution was reported in rat blood after 60 min.; format: ADME, organism-based; details: in vivo, 1 h; in short: as §1
Rattus norvegicus [22] = organism: Rattus norvegicus; assay: Biodistribution was reported in rat brain after 15 min.; format: ADME, organism-based; details: in vivo, 0.25 h; in short: as §1
Rattus norvegicus [23] = organism: Rattus norvegicus; assay: Biodistribution was reported in rat blood after 30 min.; format: ADME, organism-based; details: in vivo, 0.5 h; in short: as §1
Rattus norvegicus [24] = organism: Rattus norvegicus; assay: Biodistribution was reported in rat liver after 30 min.; format: ADME, organism-based; details: in vivo, 0.5 h; in short: as §1
Rattus norvegicus [25] = organism: Rattus norvegicus; assay: Biodistribution was reported in rat liver after 5 min.; details: in vivo

| Structure (SMILES) | Dose/organ (Rattus norvegicus [1]) [%] | Dose/organ (Rattus norvegicus [2]) [%] | Dose/organ (Rattus norvegicus [3]) [%] | Dose/organ (Rattus norvegicus [4]) [%] | Dose/organ (Rattus norvegicus [5]) [%] | Dose/organ (Rattus norvegicus [6]) [%] | Dose/organ (Rattus norvegicus [7]) [%] | Dose/organ (Rattus norvegicus [8]) [%] | Dose/organ (Rattus norvegicus [9]) [%] | Dose/organ (Rattus norvegicus [10]) [%] | Dose/organ (Rattus norvegicus [11]) [%] | Dose/organ (Rattus norvegicus [12]) [%] | Dose/organ (Rattus norvegicus [13]) [%] | Dose/organ (Rattus norvegicus [14]) [%] | Dose/organ (Rattus norvegicus [15]) [%] | Dose/organ (Rattus norvegicus [16]) [%] | Dose/organ (Rattus norvegicus [17]) [%] | Dose/organ (Rattus norvegicus [18]) [%] | Dose/organ (Rattus norvegicus [19]) [%] | Dose/organ (Rattus norvegicus [20]) [%] | also measured |
| --- | --- | --- | --- | --- | --- | --- | --- | --- | --- | --- | --- | --- | --- | --- | --- | --- | --- | --- | --- | --- | --- |
| O=C(CSC(=O)c1ccccc1)NCCCCNC(=O)CSC(=O)c1ccccc1 | 16.5 | 1.92 | 5.4 | 1.14 | 3.84 | 17.44 | 0.56 | 0.06 | 0 | 0.03 | 0 | 0.08 | 0.38 | 0.02 | 0.18 | 0.01 | 5.04 | 4.62 | 31.08 | 9.52 | Dose/organ (Rattus norvegicus [21]): 0.56%; Dose/organ (Rattus norvegicus [22]): 0.01%; Dose/organ (Rattus norvegicus [23]): 0.98%; Dose/organ (Rattus norvegicus [24]): 0.88%; Dose/organ (Rattus norvegicus [25]): 6.96% |
| O=C(CSC(=O)c1ccccc1)NCC(c1ccccc1)C(CNC(=O)CSC(=O)c1ccccc1)c1ccccc1 (stereo not given) | 2.2 | 1 | 1.6 | 0.92 | 71.36 | 66.32 | 47.68 | 0.05 | 0.01 | 0.01 | 0 | 0.1 | 0.17 | 0.04 | 0.1 | 0.03 | 1.2 | 3.64 | 24.64 | 5.18 | Dose/organ (Rattus norvegicus [21]): 2.1%; Dose/organ (Rattus norvegicus [22]): 0.01%; Dose/organ (Rattus norvegicus [23]): 2.52%; Dose/organ (Rattus norvegicus [24]): 61.12%; Dose/organ (Rattus norvegicus [25]): 61.6% |
